Experimental data published in ChEMBL document CHEMBL3352430, “4-Aminopyridyl-based CYP51 inhibitors as anti-Trypanosoma cruzi drug leads with improved pharmacokinetic profile and in vivo potency” (J Med Chem, 2014).

What was measured:
[1] = test system: Intestine; assay: Drug uptake in mouse intestine at 50 mg/kg, po in 20% HP-beta-CD measured at 8 hrs post dose; type: ADME, organism-based; set-up: dose 50 mg/kg, route oral; details: in vivo
Method in brief: (§1)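 Female Swiss Webster mice, 8 weeks old, given a single 50 mg/kg oral gavage dose in 20% HPβCD or 20% Kolliphor. Tissues taken from three mice at 2 and 8 h post dose. Homogenized by probe sonication in PBS (1:4 w/v), protein precipitated with acetonitrile, and compound measured by LC-MS/MS in μM.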

[2] = test system: Liver; assay: Drug uptake in mouse liver at 50 mg/kg, po in 20% Kolliphor measured at 8 hrs post dose; type: ADME, organism-based; set-up: dose 50 mg/kg, route oral; details: in vivo; method in brief: as §1
[3] = test system: Lung; assay: Drug uptake in mouse lung at 50 mg/kg, po in 20% Kolliphor measured at 8 hrs post dose; type: ADME, organism-based; set-up: dose 50 mg/kg, route oral; details: in vivo; method in brief: as §1
[4] = test system: Heart; assay: Drug uptake in mouse heart at 50 mg/kg, po in 20% Kolliphor measured at 8 hrs post dose; type: ADME, organism-based; set-up: dose 50 mg/kg, route oral; details: in vivo; method in brief: as §1
[5] = Drug uptake in mouse fat at 50 mg/kg, po in 20% Kolliphor measured at 8 hrs post dose; type: ADME, organism-based, Adipose tissue; set-up: dose 50 mg/kg, route oral; details: in vivo; method in brief: as §1
[6] = Drug uptake in mouse skeletal muscle at 50 mg/kg, po in 20% Kolliphor measured at 8 hrs post dose; type: ADME, organism-based, Muscle tissue; set-up: dose 50 mg/kg, route oral; details: in vivo; method in brief: as §1
[7] = test system: Brain; assay: Drug uptake in mouse brain at 50 mg/kg, po in 20% Kolliphor measured at 8 hrs post dose; type: ADME, organism-based; set-up: dose 50 mg/kg, route oral; details: in vivo; method in brief: as §1
[8] = test system: Brain; assay: Drug uptake in mouse brain at 50 mg/kg, po in 20% Kolliphor measured at 2 hrs post dose; type: ADME, organism-based; set-up: dose 50 mg/kg, route oral; details: in vivo; method in brief: as §1
[9] = test system: Brain; assay: Drug uptake in mouse brain at 50 mg/kg, po in 20% HP-beta-CD measured at 8 hrs post dose; type: ADME, organism-based; set-up: dose 50 mg/kg, route oral; details: in vivo; method in brief: as §1
[10] = test system: Liver; assay: Drug uptake in mouse liver at 50 mg/kg, po in 20% HP-beta-CD measured at 8 hrs post dose; type: ADME, organism-based; set-up: dose 50 mg/kg, route oral; details: in vivo; method in brief: as §1
[11] = test system: Lung; assay: Drug uptake in mouse lung at 50 mg/kg, po in 20% HP-beta-CD measured at 8 hrs post dose; type: ADME, organism-based; set-up: dose 50 mg/kg, route oral; details: in vivo; method in brief: as §1
[12] = test system: Heart; assay: Drug uptake in mouse heart at 50 mg/kg, po in 20% HP-beta-CD measured at 8 hrs post dose; type: ADME, organism-based; set-up: dose 50 mg/kg, route oral; details: in vivo; method in brief: as §1
[13] = Drug uptake in mouse fat at 50 mg/kg, po in 20% HP-beta-CD measured at 8 hrs post dose; type: ADME, organism-based, Adipose tissue; set-up: dose 50 mg/kg, route oral; details: in vivo; method in brief: as §1
[14] = Drug uptake in mouse skeletal muscle at 50 mg/kg, po in 20% HP-beta-CD measured at 8 hrs post dose; type: ADME, organism-based, Muscle tissue; set-up: dose 50 mg/kg, route oral; details: in vivo; method in brief: as §1
[15] = test system: Trypanosoma cruzi; assay: Antitrypanosomal activity against Trypanosoma cruzi Y luc infected in mouse assessed as inhibition of parasitemia at 50 mg/kg, po bid in 20% Kolliphor administered for 4 consecutive days starting on day 3 of infection measured on day 7 post infection relative to vehicle-treated control; type: functional
Method in brief: (§2)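 Female Swiss Webster mice, 8 weeks old, infected ip with 10^5 T. cruzi Y luc trypomastigotes. Only mice with detectable luminescence on day 3 were treated. Compound given by oral gavage bid for four days, as a suspension in 20% HPβCD or a solution in 20% Kolliphor, five mice per group. Vehicle group and benznidazole 50 mg/kg served as controls. On day 7, mice were injected ip with 150 mg/kg d-luciferin and imaged after 5 min under isoflurane. Percent inhibition calculated against untreated mice; two-tailed paired t test.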

[16] = test system: C2C12; assay: Cytotoxicity against mouse C2C12 cells up to 10 uM; type: cell-based
Method in brief: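 Mouse C2C12 myoblasts infected with T. cruzi CA-I/72, then exposed at 24 h postinfection to compound at 10 μM down to 5 pM in 5-fold steps for 72 h at 37 °C. Cells fixed in paraformaldehyde, stained with DAPI and scored by automated imaging. Triplicate wells; uninfected and infected untreated wells as controls.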

[17] = Half life in mouse at 50 mg/kg, po in 20% Kolliphor; type: ADME, organism-based; set-up: dose 50 mg/kg, route oral; details: in vivo
Method in brief: (§3)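 Female Swiss Webster mice, 8 weeks old, given one oral gavage dose of 50 mg/kg as a 10 mg/mL preparation in the named vehicle (20% HPβCD suspension or 20% Kolliphor). Plasma sampled at about 0.25, 0.5, 1, 2, 4, 6, 8, 12 and 24 h, n = 3 per time point. Protein precipitated with 5 volumes acetonitrile, filtered, then LC-MS/MS. Values are averages of three mice.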

[18] = Half life in mouse at 50 mg/kg, po in 20% HP-beta-CD; type: ADME, organism-based; set-up: dose 50 mg/kg, route oral; details: in vivo; method in brief: as §3
[19] = Tmax in mouse at 50 mg/kg, po in 20% Kolliphor; type: ADME, organism-based; set-up: dose 50 mg/kg, route oral; details: in vivo; method in brief: as §3
[20] = Tmax in mouse at 50 mg/kg, po in 20% HP-beta-CD; type: ADME, organism-based; set-up: dose 50 mg/kg, route oral; details: in vivo; method in brief: as §3
[21] = Cmax in mouse at 50 mg/kg, po in 20% Kolliphor; type: ADME, organism-based; set-up: dose 50 mg/kg, route oral; details: in vivo; method in brief: as §3
[22] = Cmax in mouse at 50 mg/kg, po in 20% HP-beta-CD; type: ADME, organism-based; set-up: dose 50 mg/kg, route oral; details: in vivo; method in brief: as §3
[23] = AUClast in mouse at 50 mg/kg, po in 20% Kolliphor; type: ADME, organism-based; set-up: time 0 - last, dose 50 mg/kg, route oral; details: plasma; method in brief: as §3
[24] = AUClast in mouse at 50 mg/kg, po in 20% HP-beta-CD; type: ADME, organism-based, Plasma; set-up: time 0 - last, dose 50 mg/kg, route oral; details: plasma; method in brief: as §3
[25] = Clearance in mouse at 50 mg/kg, po in 20% Kolliphor; type: ADME, organism-based; set-up: dose 50 mg/kg, route oral; details: in vivo; method in brief: as §3
[26] = Clearance in mouse at 50 mg/kg, po in 20% HP-beta-CD; type: ADME, organism-based; set-up: dose 50 mg/kg, route oral; details: in vivo; method in brief: as §3
[27] = test system: Intestine; assay: Drug uptake in mouse intestine at 50 mg/kg, po in 20% Kolliphor measured at 8 hrs post dose; type: ADME, organism-based; set-up: dose 50 mg/kg, route oral; details: in vivo; method in brief: as §1
[28] = test system: Hepatocyte; assay: Cytotoxicity against mouse hepatocytes assessed as growth inhibition after 72 hrs by Cell Titer Glo assay
[29] = test system: Cardiomyocyte; assay: Cytotoxicity against mouse cardiomyocytes assessed as growth inhibition after 72 hrs by Cell Titer Glo assay
[30] = target: Sterol 14-alpha demethylase (Trypanosoma cruzi (strain CL Brener), UniProt Q7Z1V1); assay: Binding affinity to Trypanosoma cruzi CYP51 by UV-vis titration method; details: read-out: Kd(app)
Sequence of Sterol 14-alpha demethylase (Q7Z1V1 whole entry): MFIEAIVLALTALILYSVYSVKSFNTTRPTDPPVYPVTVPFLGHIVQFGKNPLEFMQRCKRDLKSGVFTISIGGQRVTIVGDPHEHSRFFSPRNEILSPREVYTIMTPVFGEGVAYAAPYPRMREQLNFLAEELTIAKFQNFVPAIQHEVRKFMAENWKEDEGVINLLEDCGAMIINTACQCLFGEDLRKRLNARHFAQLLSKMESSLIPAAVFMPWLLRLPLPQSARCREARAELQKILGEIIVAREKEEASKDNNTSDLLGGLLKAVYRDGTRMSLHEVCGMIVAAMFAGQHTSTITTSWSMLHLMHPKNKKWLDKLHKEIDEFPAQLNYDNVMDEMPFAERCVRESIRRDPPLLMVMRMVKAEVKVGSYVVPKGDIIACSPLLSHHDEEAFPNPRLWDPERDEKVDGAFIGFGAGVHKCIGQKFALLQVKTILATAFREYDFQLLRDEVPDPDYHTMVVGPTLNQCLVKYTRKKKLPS

[31] = Ratio of Kd(app) for Trypanosoma cruzi CYP51 to EC50 for Trypanosoma cruzi amastigotes infected in mouse C2C12 cells
Method in brief: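 Ratio of apparent KD to EC50. Apparent KD was approximated from UV–vis spectrophotometric titration of T. cruzi CYP51 in aqueous solution. […] Compounds were added 24 h postinfection at 10 μM down to 5 pM for 72 h at 37 °C, 5% CO2. Fixed cells were DAPI-stained and imaged, in triplicate.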

[32] = test system: Trypanosoma cruzi; assay: Antitrypanosomal activity against Trypanosoma cruzi Y luc infected in mouse assessed as inhibition of parasitemia at 25 mg/kg, po bid in 20% Kolliphor administered for 4 consecutive days starting on day 3 of infection measured on day 7 post infection relative to vehicle-treated control; type: functional; method in brief: as §2
[33] = test system: Liver microsome; assay: Half life in human liver microsomes; type: ADME
[34] = test system: Liver microsome; assay: Half life in rat liver microsomes; type: ADME
[35] = test system: Liver; assay: Half life in mouse liver microsomes; type: ADME
[36] = target: T1, Cytochrome P450 1A2 (Homo sapiens, UniProt P05177); assay: Inhibition of CYP1A2 in human liver microsomes at 1 uM; type: ADME
T1 sequence (P05177 whole entry): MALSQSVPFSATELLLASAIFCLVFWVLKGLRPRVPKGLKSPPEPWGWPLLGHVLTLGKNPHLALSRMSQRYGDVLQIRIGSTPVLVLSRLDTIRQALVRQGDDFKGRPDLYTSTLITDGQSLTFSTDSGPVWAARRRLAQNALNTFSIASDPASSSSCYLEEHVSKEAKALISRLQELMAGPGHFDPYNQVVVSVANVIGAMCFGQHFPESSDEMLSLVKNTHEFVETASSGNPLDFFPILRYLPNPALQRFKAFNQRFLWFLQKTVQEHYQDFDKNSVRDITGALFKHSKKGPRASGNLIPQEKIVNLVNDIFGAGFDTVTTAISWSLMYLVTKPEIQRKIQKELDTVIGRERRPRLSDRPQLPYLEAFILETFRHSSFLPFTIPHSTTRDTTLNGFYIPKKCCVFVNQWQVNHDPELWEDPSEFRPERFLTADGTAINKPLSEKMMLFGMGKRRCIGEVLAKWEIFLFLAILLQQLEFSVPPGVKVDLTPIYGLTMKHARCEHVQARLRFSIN

[37] = target: Cytochrome P450 2C9 (Homo sapiens, UniProt P11712); assay: Inhibition of CYP2C9 in human liver microsomes at 1 uM; type: ADME
Sequence of Cytochrome P450 2C9 (P11712 whole entry): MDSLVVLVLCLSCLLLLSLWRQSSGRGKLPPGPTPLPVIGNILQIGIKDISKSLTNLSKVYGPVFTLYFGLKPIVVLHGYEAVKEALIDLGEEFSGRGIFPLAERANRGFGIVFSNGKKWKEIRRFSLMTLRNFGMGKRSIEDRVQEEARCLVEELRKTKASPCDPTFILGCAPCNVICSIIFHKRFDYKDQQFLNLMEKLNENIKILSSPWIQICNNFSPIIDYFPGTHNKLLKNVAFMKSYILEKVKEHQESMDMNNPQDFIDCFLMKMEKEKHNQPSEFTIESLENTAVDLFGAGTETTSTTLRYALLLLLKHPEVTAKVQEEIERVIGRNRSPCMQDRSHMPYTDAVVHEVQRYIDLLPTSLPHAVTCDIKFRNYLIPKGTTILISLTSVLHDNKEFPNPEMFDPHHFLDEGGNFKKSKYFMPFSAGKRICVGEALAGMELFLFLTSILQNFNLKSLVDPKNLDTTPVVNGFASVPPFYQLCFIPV

[38] = target: Cytochrome P450 2D6 (Homo sapiens, UniProt P10635); assay: Inhibition of CYP2D6 in human liver microsomes at 1 uM; type: ADME
Sequence of Cytochrome P450 2D6 (P10635 whole entry): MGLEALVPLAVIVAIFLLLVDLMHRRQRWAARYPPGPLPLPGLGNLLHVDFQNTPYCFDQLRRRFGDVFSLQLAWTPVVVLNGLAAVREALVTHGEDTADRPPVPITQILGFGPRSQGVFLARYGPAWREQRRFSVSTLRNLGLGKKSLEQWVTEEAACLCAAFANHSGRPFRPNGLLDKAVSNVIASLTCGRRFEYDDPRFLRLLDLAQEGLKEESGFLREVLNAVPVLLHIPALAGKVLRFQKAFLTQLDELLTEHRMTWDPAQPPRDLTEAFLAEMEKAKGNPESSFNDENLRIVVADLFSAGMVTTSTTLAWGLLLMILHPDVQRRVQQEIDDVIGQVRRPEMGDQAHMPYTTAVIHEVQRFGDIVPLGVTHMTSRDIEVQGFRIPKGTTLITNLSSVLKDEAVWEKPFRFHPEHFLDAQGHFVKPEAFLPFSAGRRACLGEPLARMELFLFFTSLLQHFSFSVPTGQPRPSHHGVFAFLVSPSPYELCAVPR

[39] = target: Cytochrome P450 3A4 (Homo sapiens, UniProt P08684); assay: Inhibition of CYP3A4 in human liver microsomes at 1 uM; type: ADME
Sequence of Cytochrome P450 3A4 (P08684 whole entry): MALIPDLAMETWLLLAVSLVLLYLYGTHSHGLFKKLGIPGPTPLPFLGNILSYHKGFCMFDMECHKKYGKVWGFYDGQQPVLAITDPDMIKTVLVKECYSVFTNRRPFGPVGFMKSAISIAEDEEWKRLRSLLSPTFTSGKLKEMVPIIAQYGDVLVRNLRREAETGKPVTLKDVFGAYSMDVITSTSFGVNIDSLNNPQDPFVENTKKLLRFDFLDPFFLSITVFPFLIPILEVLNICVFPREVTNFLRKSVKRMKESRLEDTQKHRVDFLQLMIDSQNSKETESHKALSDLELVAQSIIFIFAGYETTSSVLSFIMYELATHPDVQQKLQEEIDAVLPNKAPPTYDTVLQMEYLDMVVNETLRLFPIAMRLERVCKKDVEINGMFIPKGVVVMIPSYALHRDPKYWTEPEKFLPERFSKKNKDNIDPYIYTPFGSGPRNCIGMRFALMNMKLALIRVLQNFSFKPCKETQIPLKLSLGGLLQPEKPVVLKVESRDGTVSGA

[40] = test system: Trypanosoma cruzi; assay: Antitrypanosomal activity against Trypanosoma cruzi amastigotes infected in mouse C2C12 cells after 72 hrs by DAPI staining method; type: functional, organism-based; details: C2C12, 72 h
[41] = test system: Trypanosoma cruzi; assay: Antitrypanosomal activity against Trypanosoma cruzi Y luc infected in mouse assessed as inhibition of parasitemia at 40 mg/kg, ip bid in 60% DMSO administered for 4 consecutive days starting on day 3 of infection measured on day 7 post infection relative to vehicle-treated control

O=C(N[C@H](Cc1c[nH]c2ccccc12)C(=O)Nc1ccncc1)c1ccc(N2CCN(c3ccc(F)c(F)c3)CC2)cc1F
Drug uptake [1]: Active
Drug uptake [2]: Active
Drug uptake [3]: Active
Drug uptake [4]: Active
Drug uptake [5]: Active
Drug uptake [6]: Active
Drug uptake [7]: Active
Drug uptake [8]: Active
Drug uptake [9]: Active
Drug uptake [10]: Active
Drug uptake [11]: Active
Drug uptake [12]: Active
Drug uptake [13]: Active
Drug uptake [14]: Active
inhibition in vivo at 50 mg/kg [15]: 98.6%
Activity [16]: Non-toxic
half-life [17]: 4.55 h
half-life [18]: 1.45 h
Tmax [19]: 4 h
Tmax [20]: 2.67 h
Cmax [21]: 2080 nM
Cmax [22]: 640 nM
AUC(0-t) [23]: 17.7 µM·h
AUC(0-t) [24]: 2.37 µM·h
CL/F [25]: 83.5 mL/min/kg
CL/F [26]: 562 mL/min/kg
Drug uptake [27]: Active
EC50 [28]: > 90000 nM
EC50 [29]: > 90000 nM

O=C(N[C@H](Cc1c[nH]c2ccccc12)C(=O)Nc1ccncc1)c1ccc(N2CCN(c3cccc(F)c3)CC2)cc1F
Drug uptake [1]: Active
Drug uptake [2]: Active
Drug uptake [3]: Active
Drug uptake [4]: Active
Drug uptake [5]: Active
Drug uptake [6]: Active
Drug uptake [10]: Active
Drug uptake [11]: Active
Drug uptake [12]: Active
Drug uptake [13]: Active
Drug uptake [14]: Active
Kd [30]: 290 nM
Ratio [31]: 10
inhibition in vivo at 25 mg/kg [32]: 47.7%
t1/2 [33]: 6 min
t1/2 [34]: 0.3 h
t1/2 [35]: 0.333 h
inhibition (INH) [36]: 5%
inhibition (INH) [37]: 95%
inhibition (INH) [38]: 52%
inhibition (INH) [39]: 84%
EC50 [40]: 59 nM
Activity [16]: Non-toxic
Drug uptake [27]: Active
inhibition in vivo at 40 mg/kg [41]: 97.9%
